ChEMBL document CHEMBL1828606, “Anticancer and radio-sensitizing evaluation of some new thiazolopyrane and thiazolopyranopyrimidine derivatives bearing a sulfonamide moiety” (Eur J Med Chem, 2011)

What was measured:
MCF7 [1] = assay: Anticancer activity against human MCF7 cells assessed as viable cells at 25 uM after 48 hrs by SRB assay relative to control; format: functional
Procedure, shortened: (§1)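 MCF7 human breast tumor cells seeded at 10⁴ cells/well and left 24 h to attach. Compounds dissolved in DMSO, added in replicate wells per concentration, 48 h at 37 °C under 5% CO₂. Cells fixed and stained 30 min with 0.4% (wt/vol) SRB in 1% acetic acid. Washed four times with 1% acetic acid, dye recovered in Tris-EDTA, read on an ELISA reader.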

MCF7 [2] = assay: Anticancer activity against human MCF7 cells assessed as viable cells after 48 hrs by SRB assay; format: functional, cell-based; settings: MCF7, 48 h; procedure, shortened: as §1
MCF7 [3] = assay: Anticancer activity against human MCF7 cells assessed as viable cells at 10 uM after 48 hrs by SRB assay relative to control; format: functional; procedure, shortened: as §1
MCF7 [4] = assay: Anticancer activity against human MCF7 cells assessed as viable cells at 100 uM after 48 hrs by SRB assay relative to control; format: functional; procedure, shortened: as §1
MCF7 [5] = assay: Anticancer activity against human MCF7 cells assessed as viable cells at 50 uM after 48 hrs by SRB assay relative to control; format: functional; procedure, shortened: as §1
MCF7 [6] = assay: Anticancer activity against 8 Gy gamma-irradiated human MCF7 cells assessed as viable cells after 48 hrs at 100 uM by SRB assay relative to control; format: functional; procedure, shortened: as §1
MCF7 [7] = assay: Anticancer activity against 8 Gy gamma-irradiated human MCF7 cells assessed as viable cells after 48 hrs at 50 uM by SRB assay relative to control; format: functional; procedure, shortened: as §1
MCF7 [8] = assay: Anticancer activity against 8 Gy gamma-irradiated human MCF7 cells assessed as viable cells after 48 hrs by SRB assay; format: functional, cell-based; settings: MCF7, light or radiation study; procedure, shortened: as §1
MCF7 [9] = assay: Anticancer activity against 8 Gy gamma-irradiated human MCF7 cells assessed as viable cells after 48 hrs at 25 uM by SRB assay relative to control; format: functional; procedure, shortened: as §1
MCF7 [10] = assay: Anticancer activity against 8 Gy gamma-irradiated human MCF7 cells assessed as viable cells after 48 hrs at 10 uM by SRB assay relative to control; format: functional; procedure, shortened: as §1

Row | Structure (SMILES) | fold change (FC) (MCF7 [1]) | IC50 (MCF7 [2]) | fold change (FC) (MCF7 [3]) | fold change (FC) (MCF7 [4]) | fold change (FC) (MCF7 [5]) | fold change (FC) (MCF7 [6]) | fold change (FC) (MCF7 [7]) | IC50 (MCF7 [8]) | fold change (FC) (MCF7 [9]) | fold change (FC) (MCF7 [10])
1 | N#CC1=C(NC(N)=O)Oc2nc(Nc3ccc(S(N)(=O)=O)cc3)sc2C1c1ccc(Cl)cc1 (stereo not given) | 0.717 | 49.8 µM | 0.701 | 0.228 | 0.309 | – | – | – | – | –
2 | NS(=O)(=O)c1ccc(Nc2nc3c(s2)C(c2ccc(Cl)cc2)c2c(nc[nH]c2=O)O3)cc1 (stereo not given) | 0.515 | 41.6 µM | 0.794 | 0.175 | 0.204 | 0.04 | 0.06 | 28.4 µM | 0.371 | 0.65
3 | N#CC1=C(NC(=O)CCl)Oc2nc(Nc3ccc(S(N)(=O)=O)cc3)sc2C1c1ccc(Cl)cc1 (stereo not given) | 0.531 | 43.8 µM | 0.702 | 0.252 | 0.25 | – | – | – | – | –
4 | Nc1nc(=O)[nH]c2c1C(c1ccc(Cl)cc1)c1sc(Nc3ccc(S(N)(=O)=O)cc3)nc1O2 (stereo not given) | 0.56 | 84.1 µM | 0.9 | 0.654 | 0.265 | – | – | – | – | –
5 | N#CC1=C(/N=C/c2ccccc2)Oc2nc(Nc3ccc(S(N)(=O)=O)cc3)sc2C1c1ccc(Cl)cc1 (stereo not given) | 0.206 | 45.2 µM | 0.93 | 0.324 | 0.295 | – | – | – | – | –
6 | N#CC1=C(/N=C/c2ccc(Cl)cc2)Oc2nc(Nc3ccc(S(N)(=O)=O)cc3)sc2C1c1ccc(Cl)cc1 (stereo not given) | 0.24 | 34.6 µM | 0.634 | 0.304 | 0.257 | 0.182 | 0.143 | 17 µM | 0.124 | 0.462
7 | NC(=O)C1=C(N)Oc2nc(Nc3ccc(S(N)(=O)=O)cc3)sc2C1c1ccc(Cl)cc1 (stereo not given) | 0.499 | 41.8 µM | 0.815 | 0.21 | 0.169 | – | – | – | – | –
8 | Cc1ccc(S(=O)(=O)NC2=C(C#N)C(c3ccc(Cl)cc3)c3sc(Nc4ccc(S(N)(=O)=O)cc4)nc3O2)cc1 (stereo not given) | 0.52 | 71.7 µM | 0.92 | 0.6 | 0.2 | – | – | – | – | –
9 | Nc1nc(=S)[nH]c2c1C(c1ccc(Cl)cc1)c1sc(Nc3ccc(S(N)(=O)=O)cc3)nc1O2 (stereo not given) | 0.639 | 52.8 µM | 0.814 | 0.325 | 0.241 | – | – | – | – | –
10 | N#CC1=C(N)Oc2nc(Nc3ccc(S(N)(=O)=O)cc3)sc2C1c1ccc(Cl)cc1 (stereo not given) | 0.36 | 39.4 µM | 0.848 | 0.214 | 0.168 | 0.097 | 0.062 | 26.2 µM | 0.203 | 0.706
11 | N#CC1=C(NS(=O)(=O)c2ccccc2)Oc2nc(Nc3ccc(S(N)(=O)=O)cc3)sc2C1c1ccc(Cl)cc1 (stereo not given) | 0.492 | 47.5 µM | 0.697 | 0.361 | 0.239 | – | – | – | – | –
12 | CC(=O)N(C(C)=O)C1=C(C#N)C(c2ccc(Cl)cc2)c2sc(Nc3ccc(S(N)(=O)=O)cc3)nc2O1 (stereo not given) | 0.511 | 74.3 µM | 0.913 | 0.617 | 0.234 | – | – | – | – | –
13 | Nc1ncnc2c1C(c1ccc(Cl)cc1)c1sc(Nc3ccc(S(N)(=O)=O)cc3)nc1O2 (stereo not given) | 0.454 | 35.8 µM | 0.62 | 0.207 | 0.186 | 0.086 | 0.064 | 23.7 µM | 0.341 | 0.504
14 | CC(=O)NC1=C(C#N)C(c2ccc(Cl)cc2)c2sc(Nc3ccc(S(N)(=O)=O)cc3)nc2O1 (stereo not given) | 0.447 | 41.9 µM | 0.801 | 0.252 | 0.183 | – | – | – | – | –
